Assay results as given in ChEMBL document CHEMBL2321690, “New betulinic acid derivatives for bevirimat-resistant human immunodeficiency virus type-1” (J Med Chem, 2013).
Calls of active or inactive are those of the source. No cut-off for these calls is given here.

Key:
COS = assay: (§1) Inhibition of wild type Human immunodeficiency virus 1 NL4-3 envelope glycoprotein gp160-mediated cell-cell fusion between virus-infected monkey COS cells to human TZM-bl cells after 24 hrs by luciferase reporter gene assay; type: cell-based
Method in brief: (§2)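 COS cells (1 × 10^6 cells/mL) electroporated (950 µF, 150 V) with vector expressing NL4-3 Env and tat, then cultured one day. Mixed with TZM-bl cells with inhibitor over a 1–10000 nM range. Luciferase (RLU) in fused cells read 24 h after mixing, expressed as % of no-compound fusion. Points are mean ± SD of three tests.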

[1] = system: Human immunodeficiency virus 1; assay: Antiviral activity against bevirimat-resistant Human immunodeficiency virus 1 NL4-3 harboring gag V370A mutant infected in human 293T cells assessed as inhibition of CA-SP1 cleavage measured 2 days post infection by Western blotting analysis; type: functional, organism-based
Method in brief: (§3)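 Provirus plasmids (pNL4-3/V370A, pNL4-3/V362I, with pNL4-3 alongside) transfected into 293T cells, and virus produced in presence of compound. Supernatant virus harvested two days after transfection. Western blot with anti-p24 monoclonal antibody (183-H12-5C) to detect accumulation of CA-SP1 (p25), indicating inhibited CA-SP1 cleavage.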

[2] = system: Human immunodeficiency virus 1; assay: Antiviral activity against wild type Human immunodeficiency virus 1 NL4-3 infected in human 293T cells assessed as inhibition of CA-SP1 cleavage measured 2 days post infection by Western blotting analysis; type: functional, organism-based
Method in brief: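 293T cells transfected with pNL4-3 proviral plasmid and cultured with compounds. Culture supernatant collected 2 days after transfection. Western blot with anti-p24 monoclonal antibody (hybridoma 183-H12-5C) detected CA-SP1 (p25) accumulation, taken as the measure of blocked CA-SP1 cleavage.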

[3] = system: Human immunodeficiency virus 1; assay: Antiviral activity against 0.001 MOI bevirimat-resistant Human immunodeficiency virus 1 NL4-3 harboring gag V362I mutant infected in human MT4 cells assessed as inhibition of viral replication measured 4 days post infection by ELISA; type: functional, organism-based; details: Human immunodeficiency virus 1, NL4-3, MT4, 96 h
Method in brief: (§4)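 Mutations introduced into pNL4-3 by site-directed mutagenesis. MT4 cells infected with wild-type NL4-3 or resistant variant at 0.001 TCID50/cell in presence of graded compound concentrations. Supernatant p24 measured by ELISA on day 4 post-infection. IC50 is the concentration reducing p24 by 50%, reported as mean ± SD with the number of tests given per value.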

[4] = system: Human immunodeficiency virus 1; assay: Antiviral activity against 0.001 MOI bevirimat-resistant Human immunodeficiency virus 1 NL4-3 harboring gag T371 deletion mutant infected in human MT4 cells assessed as inhibition of viral replication measured 4 days post infection by ELISA; type: functional, organism-based; details: Human immunodeficiency virus 1, NL4-3, MT4, 96 h; method in brief: as §4
[5] = system: Human immunodeficiency virus 1; assay: Antiviral activity against 0.001 MOI bevirimat-resistant Human immunodeficiency virus 1 NL4-3 harboring gag V370 deletion mutant infected in human MT4 cells assessed as inhibition of viral replication measured 4 days post infection by ELISA; type: functional, organism-based; details: Human immunodeficiency virus 1, NL4-3, MT4, 96 h; method in brief: as §4
MT4 = assay: Cytotoxicity against human MT4 cells for 4 days; type: cell-based; details: mt4, 96 h
Method in brief: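 MT4 cells cultured with various compound concentrations for 4 days. Viability read by a CytoTox-Glo luminescent cytotoxicity assay. CC50 is the concentration reducing viable cells by 50%.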

[6] = system: Human immunodeficiency virus 1; assay: Antiviral activity against 0.001 MOI bevirimat-resistant Human immunodeficiency virus 1 NL4-3 harboring gag V370A mutant infected in human MT4 cells assessed as inhibition of viral replication measured 4 days post infection by ELISA; type: functional, organism-based; details: Human immunodeficiency virus 1, NL4-3, MT4, 96 h; method in brief: as §4
[7] = system: Human immunodeficiency virus 1; assay: Antiviral activity against 0.001 MOI wild type Human immunodeficiency virus 1 NL4-3 infected in human MT4 cells assessed as inhibition of viral replication measured 4 days post infection by ELISA; type: functional, organism-based; details: Human immunodeficiency virus 1, NL4-3, MT4, 96 h; method in brief: as §4
[8] = system: Human immunodeficiency virus 1; assay: Potency index, ratio of bevirimat IC50 to compound IC50 for 0.001 MOI bevirimat-resistant Human immunodeficiency virus 1 NL4-3 harboring gag V370A mutant infected in human MT4 cells; type: functional
[9] = system: Human immunodeficiency virus 1; assay: Antiviral activity against bevirimat-resistant Human immunodeficiency virus 1 NL4-3 harboring gag V362I mutant infected in human 293T cells assessed as inhibition of CA-SP1 cleavage measured 2 days post infection by Western blotting analysis; type: functional, organism-based; method in brief: as §3
[10] = as §1; type: cell-based; details: Human immunodeficiency virus 1, NL4-3, COS; method in brief: as §2

| SMILES | inhibition (COS) | inhibition [1] | inhibition [2] | IC50 [3] [nM] | IC50 [4] [nM] | IC50 [5] [nM] | CC50 (MT4) [nM] | IC50 [6] [nM] | IC50 [7] [nM] | Ratio IC50 [8] | inhibition [9] | IC50 [10] [nM] |
| --- | --- | --- | --- | --- | --- | --- | --- | --- | --- | --- | --- | --- |
| C=C(C)[C@@H]1CC[C@]2(C(=O)O)CC[C@]3(C)[C@H](CC[C@@H]4[C@@]5(C)CC[C@H](OC(=O)CC(C)(C)C(=O)O)C(C)(C)[C@@H]5CC[C@]43C)[C@@H]12 [BEVIRIMAT] | inactive | inactive | Active | > 6800 | > 6800 | > 6800 | > 10000 | > 5000 | 76 | – | – | – |
| C=C(C)[C@@H]1CC[C@]2(C(=O)NCCCCCCCCC(=O)N[C@@H](CCC(N)=O)C(=O)OC)CC[C@]3(C)[C@H](CC[C@@H]4[C@@]5(C)CC[C@H](OC(=O)CC(C)(C)C(=O)O)C(C)(C)[C@@H]5CC[C@]43C)[C@@H]12 | inactive | Active | – | 16 | 67 | 320 | > 10000 | 160 | 9 | 20 | Active | – |
| C=C(C)[C@@H]1CC[C@]2(C(=O)NCCCCCCCNC(C)=O)CC[C@]3(C)[C@H](CC[C@@H]4[C@@]5(C)CC[C@H](O)C(C)(C)[C@@H]5CC[C@]43C)[C@@H]12 | – | – | – | – | – | – | – | – | – | – | – | 42 |
